≈ marks a conversion by molar mass, not a printed value.
Legend:
[1] = system: Mycolicibacterium smegmatis; assay: Antimicrobial activity against Mycobacterium smegmatis str. MC2 155 ATCC 700084 incubated for 72 hrs in 7H9 T medium supplemented with 10% Middlebrook ADC enrichment by MTT assay; type: functional; conditions: MC2 155 ATCC 700084, 72 h
Outline: (§1)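 M. smegmatis mc2 155 grown on Columbia blood agar with 5% horse blood at 37 °C. Compounds in DMSO, serially diluted in Mueller-Hinton broth or 7H9 T ADC. Inoculum set to McFarland 0.5, then 5 × 10^5 cfu/mL, mixed 1:1 with the dilutions. Read with MTT after 72 h at 37 °C. MIC is the lowest concentration inhibiting growth.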

[2] = system: Mycolicibacterium smegmatis; assay: Antimicrobial activity against Mycobacterium smegmatis str. MC2 155 ATCC 700084 incubated for 72 hrs in Mueller-Hinton broth medium by MTT assay; type: functional; conditions: MC2 155 ATCC 700084, 72 h; outline: as §1
[3] = system: Mycolicibacterium smegmatis MC2 155; assay: Inhibition of Multidrug resistance efflux pump in Mycobacterium smegmatis str. MC2 155 ATCC 700084 assessed as reduction in ethidium bromide MIC presence of test compound at 16 mg/L
Outline: (§2)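 Broth dilution in MHB with strain mc2 155 from blood agar. Modulator at half its MHB MIC was included in the medium while the antibiotic or EtBr was serially diluted. Inoculum 5 × 10^5 cfu/mL. MTT read-out after 72 h at 37 °C. Value is the fold change in MIC.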

[4] = system: Mycolicibacterium smegmatis MC2 155; assay: Inhibition of Multidrug resistance efflux pump in Mycobacterium smegmatis str. MC2 155 ATCC 700084 assessed as reduction in ciprofloxacin bromide MIC presence of test compound at 16 mg/L; outline: as §2
[5] = system: Mycolicibacterium smegmatis MC2 155; assay: Inhibition of Multidrug resistance efflux pump in Mycobacterium smegmatis str. MC2 155 ATCC 700084 assessed as fractional inhibitory concentration index in presence of ethidium bromide
Outline: (§3)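 Combination testing in MHB broth dilution against mc2 155. Either the modulator or the antibiotic (EtBr or rifampicin) was held in the medium while the partner was serially diluted. 5 × 10^5 cfu/mL inoculum, MTT read-out after 72 h at 37 °C. Fractional inhibitory concentration index derived from the combined MICs.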

[6] = system: Mycolicibacterium smegmatis MC2 155; assay: Inhibition of Multidrug resistance efflux pump in Mycobacterium smegmatis str. MC2 155 ATCC 700084 assessed as reduction in ethambutol bromide MIC presence of test compound at 16 mg/L; outline: as §2
[7] = system: Mycolicibacterium smegmatis MC2 155; assay: Inhibition of Multidrug resistance efflux pump in Mycobacterium smegmatis str. MC2 155 ATCC 700084 assessed as reduction in isoniazid bromide MIC presence of test compound at 16 mg/L; outline: as §2
[8] = system: Mycolicibacterium smegmatis MC2 155; assay: Inhibition of Multidrug resistance efflux pump in Mycobacterium smegmatis str. MC2 155 ATCC 700084 assessed as reduction in rifampicin bromide MIC presence of test compound at 16 mg/L; outline: as §2
[9] = system: Mycolicibacterium smegmatis MC2 155; assay: Inhibition of Multidrug resistance efflux pump in Mycobacterium smegmatis str. MC2 155 ATCC 700084 assessed as fractional inhibitory concentration index in presence of rifampicin; outline: as §3
[10] = system: Mycolicibacterium smegmatis MC2 155; assay: Inhibition of Multidrug resistance efflux pump in Mycobacterium smegmatis str. MC2 155 ATCC 700084 assessed as increase in relative ethidium bromide fluorescence accumulation at 0.5 MIC level by fluorimetric assay (reference value: 6057.1 +/- 508.6 RFU)
Outline: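 Cells grown in 7H9 T with 10% ADC at 37 °C. Compounds at half their 7H9 T ADC MIC, with 0.5 mg/L EtBr and 0.4% glucose at 37 °C. Fluorescence tracked in a microtiter plate until steady state. Relative fluorescence is the mean of the last 10 min of four assays, compared with the EtBr-only control.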

[11] = system: Mycolicibacterium smegmatis MC2 155; assay: Inhibition of Multidrug resistance efflux pump in Mycobacterium smegmatis str. MC2 155 ATCC 700084 assessed as increase in normalized ethidium bromide fluorescence efflux at 0.5 MIC level by fluorimetric assay (reference value: 0.581 +/- 0.051 ratio)
Outline: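 Cells grown in 7H9 T ADC at 37 °C and loaded with 4 mg/L EtBr plus 256 mg/L verapamil. EtBr efflux followed fluorometrically in a microtiter plate with compounds at half their 7H9 T ADC MIC. Normalized fluorescence is the mean of the last 10 min of four assays, compared with the EtBr control.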

[12] = system: Mycolicibacterium smegmatis MC2 155; assay: Inhibition of Multidrug resistance efflux pump in Mycobacterium smegmatis str. MC2 155 ATCC 700084 assessed as reduction in ethidium bromide MIC presence of test compound at 32 mg/L; outline: as §2
[13] = system: Mycolicibacterium smegmatis MC2 155; assay: Inhibition of Multidrug resistance efflux pump in Mycobacterium smegmatis str. MC2 155 ATCC 700084 assessed as reduction in ciprofloxacin bromide MIC presence of test compound at 32 mg/L; outline: as §2
[14] = system: Mycolicibacterium smegmatis MC2 155; assay: Inhibition of Multidrug resistance efflux pump in Mycobacterium smegmatis str. MC2 155 ATCC 700084 assessed as reduction in ethambutol bromide MIC presence of test compound at 32 mg/L; outline: as §2
[15] = system: Mycolicibacterium smegmatis MC2 155; assay: Inhibition of Multidrug resistance efflux pump in Mycobacterium smegmatis str. MC2 155 ATCC 700084 assessed as reduction in isoniazid bromide MIC presence of test compound at 32 mg/L; outline: as §2
[16] = system: Mycolicibacterium smegmatis MC2 155; assay: Inhibition of Multidrug resistance efflux pump in Mycobacterium smegmatis str. MC2 155 ATCC 700084 assessed as reduction in rifampicin bromide MIC presence of test compound at 32 mg/L; outline: as §2
[17] = (§4) Inhibition of Multidrug resistance efflux pump in Mycobacterium smegmatis str. MC2 155 ATCC 700084 assessed as increase in normalized ethidium bromide fluorescence efflux at 0.5 MIC level by fluorimetric assay; parameters: species or system Mycolicibacterium smegmatis MC2 155
[18] = system: Mycolicibacterium smegmatis MC2 155; assay: as §4
[19] = system: Mycolicibacterium smegmatis MC2 155; assay: Inhibition of Multidrug resistance efflux pump in Mycobacterium smegmatis str. MC2 155 ATCC 700084 assessed as reduction in ethidium bromide MIC presence of test compound at 64 mg/L; outline: as §2
[20] = system: Mycolicibacterium smegmatis MC2 155; assay: Inhibition of Multidrug resistance efflux pump in Mycobacterium smegmatis str. MC2 155 ATCC 700084 assessed as reduction in ciprofloxacin bromide MIC presence of test compound at 64 mg/L; outline: as §2
[21] = system: Mycolicibacterium smegmatis MC2 155; assay: Inhibition of Multidrug resistance efflux pump in Mycobacterium smegmatis str. MC2 155 ATCC 700084 assessed as reduction in ethambutol bromide MIC presence of test compound at 64 mg/L; outline: as §2
[22] = system: Mycolicibacterium smegmatis MC2 155; assay: Inhibition of Multidrug resistance efflux pump in Mycobacterium smegmatis str. MC2 155 ATCC 700084 assessed as reduction in isoniazid bromide MIC presence of test compound at 64 mg/L; outline: as §2
[23] = system: Mycolicibacterium smegmatis MC2 155; assay: Inhibition of Multidrug resistance efflux pump in Mycobacterium smegmatis str. MC2 155 ATCC 700084 assessed as reduction in rifampicin bromide MIC presence of test compound at 64 mg/L; outline: as §2

| Compound | MIC [1] [µg/mL] | MIC [2] [µg/mL] | fold change (FC) [3] | fold change (FC) [4] | fractional inhibitory concentration index (FICI) [5] | fold change (FC) [6] | fold change (FC) [7] | fold change (FC) [8] | fractional inhibitory concentration index (FICI) [9] | RFU [10] | Ratio [11] | IC50 [17] [µM] | fold change (FC) [19] | fold change (FC) [20] | fold change (FC) [21] | fold change (FC) [22] | fold change (FC) [23] | other results |
| --- | --- | --- | --- | --- | --- | --- | --- | --- | --- | --- | --- | --- | --- | --- | --- | --- | --- | --- |
| CCCCc1ccc(CCc2ccc(O)c(OC)c2)o1 | ≥ 128 | 32 (≈ 117 µM) | 8 | 2 | 0.19 | 2 | 4 | 16 | 0.19 | 17200 | 0.778 |  |  |  |  |  |  |  |
| CCCCCCC[C@H](O)CC(=O)CCc1ccc(O)c(OC)c1 | ≥ 128 | 64 (≈ 198 µM) |  |  | 0.19 |  |  |  | 1 | 21900 | 0.795 | 83.1 |  |  |  |  |  | fold change (FC) [12]: 8; fold change (FC) [13]: 2; fold change (FC) [14]: 2; fold change (FC) [15]: 2; fold change (FC) [16]: 2 |
| CCCCCCCC(O)CCc1ccc(O)c(OC)c1 (racemic) | 128 (≈ 456 µM) | 32 (≈ 114 µM) | 4 | 2 | 0.38 | 2 | 1 | 4 | 0.75 | 24700 | 0.792 | 69.2 |  |  |  |  |  |  |
| CCCCCCCC(=O)CCc1ccc(O)c(OC)c1 | ≥ 128 | 32 (≈ 115 µM) | 8 | 1 | 0.25 | 1 | 4 | 4 | 0.5 | 24600 | 0.793 | 63.6 |  |  |  |  |  | inhibition [18]: Dose-dependent effect |
| CCCCC[C@H](O)CC(=O)CCc1ccc(O)c(OC)c1 [GINGEROL] | ≥ 128 | ≥ 128 |  |  | 1 |  |  |  | 2 |  |  |  | 2 | 1 | 1 | 1 | 1 |  |
| CCCCCC(=O)CC(=O)CCc1ccc(O)c(OC)c1 | ≥ 128 | 128 (≈ 438 µM) |  |  | 0.25 |  |  |  | 0.5 | 17800 | 0.789 |  | 8 | 2 | 1 | 2 | 4 |  |
| CCCCC[C@H](O)C[C@@H](O)CCc1ccc(O)c(OC)c1 | ≥ 128 | ≥ 128 |  |  | 1 |  |  |  | 2 |  |  |  | 2 | 1 | 1 | 1 | 1 |  |
| CCCCC[C@H](O)CC(=O)CCc1ccc(OC)c(OC)c1 | ≥ 128 | ≥ 128 |  |  | 0.63 |  |  |  | 2 | 11800 | 0.746 |  | 2 | 1 | 1 | 1 | 1 |  |
| CCCCC[C@H](O)C[C@H](O)CCc1ccc(O)c(OC)c1 | ≥ 128 | ≥ 128 |  |  | 1 |  |  |  | 2 |  |  |  | 2 | 1 | 1 | 1 | 1 |  |

Source: ChEMBL document CHEMBL2069298, “Putative mycobacterial efflux inhibitors from the seeds of Aframomum melegueta” (J Nat Prod, 2012)
